The labels stand for the following.
B1: tRNA (parent)
chain: GUUCCGUUGGCGUAAUGGUAACGCGUCUCCCUCCUAAGGAGAAGACUGCGGGUUCGAGUCCCGUACGGAACG

This sample holds only a part of the variants without activity.

The variants in the data set derive from B1. Kind of data set: yeast fitness relative to wild type (ratio to wild type); higher = fitter; tRNA-Arg(CCU), competitive growth, 37 C, YPD. A digest of the protocol: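 Changes in genotype frequencies gave Darwinian fitness relative to wild type. Frequencies were read by 100-nucleotide paired-end sequencing of gene amplicons before and after pooled Saccharomyces cerevisiae strains, carrying tRNA-Arg(CCU) gene variants at the native locus, were competed in YPD at 37°C for 24 hours in six replicates. A genotype was kept only with ≥ 100 starting reads, and estimates < 0.5 were set to 0.5.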
Turning to C30U G44C, the yeast fitness is 0.662.
Regarding C30U G48A, the yeast fitness was 0.861.
For the variant C30U A37C C49U C66U, the yeast fitness was at most 0.5.
Turning to C30U C46U A57U, the yeast fitness was found to be 0.515.
The same measure for C30U G44A C46A: 0.637.
Take C30G C33G C60G A70C: the yeast fitness was at most 0.5.
As for C30G C49G, the yeast fitness is 0.635.
C30G A37G A65G: the yeast fitness is at most 0.5.
For the variant C30G C49A U54G, the yeast fitness was at most 0.5.
On to C30G C34U A36U A65U, for which the yeast fitness was 0.612.
For C30G U47G A65G, the yeast fitness was at most 0.5.
The same measure for C30U G48C A65G: 0.606; for C30G C33G C34U A42U C66U G67C: at most 0.5; for C30A U47C G58A A69U: 0.563.
The same measure for C30U C49U G52A: 0.584; for C30U C34G U53C A69C: at most 0.5; for C30G U32A A40U A42C A65C: at most 0.5.
The figure for C30U G38C C55G C61U is at most 0.5; for C31A A43G A65G it is 0.702; for C31A A40U C46A it is 0.555.
In the case of C30U A43U U64C, the yeast fitness turned out to be 0.707.
In the case of C30U C60U, the yeast fitness worked out at 0.734.
As to C30U C60G, the yeast fitness came out at 0.661.
With C30U C60A, the yeast fitness is 0.593.
For the variant C30G G44A G63A, the yeast fitness was at most 0.5.
As for C30G A57U C66U A70U, the yeast fitness was at most 0.5.
As to C31A C62A, the yeast fitness worked out at 0.6.
For the variant C30U C31G A36C, the yeast fitness is at most 0.5.
Consider C30U C34G G38C A65C, for which the yeast fitness worked out at 0.537.
Take C30G C31G U32A C66U: the yeast fitness turned out to be 0.527.
C31A A37C G58C: the yeast fitness turned out to be 0.521.
In the case of C31A C60A A65U, the yeast fitness came out at 0.619.
As to C30U G51C G58C, the yeast fitness was at most 0.5.
In the case of C31A A40U U53G G56C C62G A70C, the yeast fitness was at most 0.5.
C30U G50A C61G: the yeast fitness was at most 0.5.
With C30U A36C A65C, the yeast fitness was 0.615.
The same measure for C30G U35A C61U C66G A69U: 0.633; for C30U A43C U47G U54G: 0.85; for C31A C60G: 0.516.
Consider C30G C61U A70G, for which the yeast fitness stood at 0.603.
Take C30G C46G G52C G68C: the yeast fitness is at most 0.5.
As to C30U C31U A40C A65C, the yeast fitness was at most 0.5.
Consider C30U C66G A70G, for which the yeast fitness was at most 0.5.
C30G G39C C55A: the yeast fitness is at most 0.5.
The figure for C30U U59A A69C is at most 0.5; for C30G G48C it is 0.624.
For the variant C30G G48A, the yeast fitness came out at 0.633.
Take C30U U54A: the yeast fitness was 0.561.
In the case of C30G A36G A57U A65U C66U, the yeast fitness is at most 0.5.
The same measure for C30G: 0.68; for C30U: 1.01; for C30G A37C C46G G56A: at most 0.5.
In the case of C30G G48A U53C A70U, the yeast fitness was at most 0.5.
Consider C30U G38C U64C A65G, for which the yeast fitness is at most 0.5.
The figure for C30U G50C is 0.69; for C30U A43U G51C it is at most 0.5.
For the variant C31A C46U, the yeast fitness amounted to 0.947.
For the variant C30G A45G, the yeast fitness was found to be 0.698.
As for C30G A42U A45G, the yeast fitness is at most 0.5.
With C30U C34G, the yeast fitness was 0.715.
The same measure for C31A C34G A43C C61U: at most 0.5; for C31A A37G A65U: 0.629.
With C30U C31G C33U A37C A65C, the yeast fitness is at most 0.5.
On to C30G C33G C34U A42U A65C, for which the yeast fitness was at most 0.5.
The figure for C30G G58A A69U is 0.535; for C30G G39C it is 0.579.
For the variant C30U G52A, the yeast fitness was determined as 0.785.
On to C30U G39C, for which the yeast fitness turned out to be 0.682.
C30G A57U C60G A65U: the yeast fitness came out at 0.531.
The figure for C31A A37U C49A is 0.745; for C30G C31G G38C C46G A69C it is 0.572.
In the case of C30G C49A U53C G63A C66G, the yeast fitness is at most 0.5.
As to C30G G44A G48A G58A, the yeast fitness is at most 0.5.
In the case of C30U U47C C66U, the yeast fitness was 0.577.
The figure for C30G C60G is 0.521.
On to C30G C60U, for which the yeast fitness was 0.552.
The same measure for C30G C60A: 0.739; for C30U A57U: 0.863; for C30U A45C G58A G67U: at most 0.5.
For the variant C31A G38C G44A A65G, the yeast fitness came to 0.534.
Take C30U C66U A69U: the yeast fitness stood at 0.602.
As for C30G A40G C49U, the yeast fitness is at most 0.5.
As for C30G A40C U64A, the yeast fitness was 0.565.
For the variant C30U G68C, the yeast fitness is 0.813.
Regarding C30U C31A A40U G56A, the yeast fitness was at most 0.5.
As for C30U A45U, the yeast fitness stood at 0.955.
C30A U54A A57C: the yeast fitness is 0.548.
On to C30U A37U, for which the yeast fitness amounted to 0.65.
For the variant C30G A43U G48C C55A, the yeast fitness amounted to 0.557.
For the variant C30U C34G A40C C49G G68C, the yeast fitness was at most 0.5.
Turning to C30G A37U C61U, the yeast fitness was at most 0.5.
On to C30G G39C U59C G63C, for which the yeast fitness turned out to be 0.558.
For C30G G38A, the yeast fitness was found to be 0.572.
The same measure for C30G C46A A70G: 0.591.
Consider C30U C60G C61A A69G, for which the yeast fitness is at most 0.5.
Regarding C30U C49A, the yeast fitness came out at 0.547.
As to C30U C49G, the yeast fitness amounted to 0.718.
As to C30G A42U G51C, the yeast fitness was at most 0.5.
The same measure for C31A C34U C61G: 0.609; for C30U C55A C62U: at most 0.5.
Turning to C30G C55G U59A U64G, the yeast fitness was at most 0.5.
For the variant C30G G41C A57U, the yeast fitness was at most 0.5.
Regarding C30G C33U C49U G56A, the yeast fitness is at most 0.5.
For the variant C30U A57G C66U, the yeast fitness is 0.53.
For the variant C30G C33U, the yeast fitness was found to be 0.555.
C31A A40U A42G: the yeast fitness worked out at 0.606.
With C31A A42G G67A A69U, the yeast fitness worked out at 0.625.
On to C30U G51A C66U A70C, for which the yeast fitness was at most 0.5.
The figure for C30G C61U A69U is at most 0.5.
In the case of C30G U32G C46G C66U, the yeast fitness was at most 0.5.
For the variant C30G C46G C60U A69G, the yeast fitness is at most 0.5.
Turning to C31A C33U G41C U47C G67C, the yeast fitness is at most 0.5.
Turning to C30G C33U C49U, the yeast fitness stood at 0.556.
With C30G A42G, the yeast fitness is 0.626.
On to C30G A42C, for which the yeast fitness was determined as 0.631.
C30U G44A G48C A70G: the yeast fitness was at most 0.5.
On to C30U G51A C55A, for which the yeast fitness came out at 0.686.
For C30U A36U A70C, the yeast fitness is at most 0.5.
Regarding C30G A42G A45G, the yeast fitness is at most 0.5.
On to C30U U47G, for which the yeast fitness came out at 0.588.
In the case of C30U U47A, the yeast fitness came out at 0.695.
The same measure for C30U U32A A57U: 0.692; for C30U A57C G63C: at most 0.5.
For the variant C31A C46U G67U, the yeast fitness was 0.684.
C30G C61U G68A: the yeast fitness turned out to be 0.541.
As to C31A A45C C62U G63A U64G, the yeast fitness was at most 0.5.
C30G G68U: the yeast fitness is 0.64.
Turning to C30G G68C, the yeast fitness came out at 0.691.
On to C30G G68A, for which the yeast fitness was determined as 0.698.
As for C31A A40U C46A A70C, the yeast fitness is 0.626.
Consider C30U U53A, for which the yeast fitness turned out to be 0.672.
The figure for C30U U53G is 0.618; for C30A G52A A65U it is at most 0.5.
Regarding C31A A43C, the yeast fitness is 0.832.
On to C30U G38A G68C, for which the yeast fitness is 0.574.
For C30U C31U A70C, the yeast fitness was found to be 0.784.
Regarding C31A A42U, the yeast fitness turned out to be 0.909.
As to C30G A36G, the yeast fitness is 0.679.
The figure for C30G A36C is 0.561; for C30G A36U it is 0.538.
The figure for C30A G67U is 0.671.
The same measure for C30A G67C: 0.841.
Take C30U A42C G48C U64C: the yeast fitness was at most 0.5.
In the case of C30A U53C A70C, the yeast fitness worked out at 0.506.
For C30U C33A G39A, the yeast fitness was at most 0.5.
On to C30G U32A C66U, for which the yeast fitness was at most 0.5.
Take C30U A45C G48A G58A G67U: the yeast fitness is at most 0.5.
Consider C30U C31U A57G, for which the yeast fitness is 0.75.
Consider C30U C31U A37G A43G, for which the yeast fitness was at most 0.5.
Regarding C30G C49A U53C, the yeast fitness was 0.563.
Regarding C30G G67U, the yeast fitness was 0.589.
As to C30G G67A, the yeast fitness turned out to be 0.619.
The same measure for C30G U32A A40G C61G: at most 0.5; for C30U G44A G56A: at most 0.5.
With C30U A43C G67U, the yeast fitness came to 0.571.
Turning to C31A C66G, the yeast fitness amounted to 0.615.
On to C30A U53C, for which the yeast fitness was 0.82.
Regarding C31A A45U, the yeast fitness amounted to 1.02.
On to C30G U35A A65C, for which the yeast fitness is at most 0.5.
The same measure for C31A G38C A43C C46G: 0.672.
The figure for C30A U35C A37U is 0.547.
Regarding C30U C31G A37U G48C, the yeast fitness is at most 0.5.
The figure for C30A U53G C60G C62A A70U is 0.515; for C30G A36G A57U it is at most 0.5.
In the case of C31A C33G A45G G48A, the yeast fitness was at most 0.5.
Turning to C31A A36C, the yeast fitness was 0.558.
For the variant C30G C33A G50A G52A C60U C61G, the yeast fitness was at most 0.5.

Source of the values: the RNAGym collection of RNA variant scans (doi:10.1126/science.aae0568).
